Experimental data from PMC5916823 (Molecular cell, 2018).
Positions count from the first letter of the chain named.

Assays:
[1] = ref Kotschy et al., 2016; cited from earlier work
surface groove of MCL-1 = details: ref Kotschy et al., 2016; cited from earlier work
SEC = molecular target: the molecule itself; assay: SEC
SCAD = assay type: binding, mouse; details: Mcl-1-deleted murine livers reconstituted by scAAV; MS in duplicate
How it was run: (§1)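 Mcl-1 floxed mice (6–8 weeks, mixed sex) received tail-vein scAAV-LP1-Cre (2×10^11 genome copies) plus GFP control or FLAG-MCL-1 (wild-type, OMM-only or Matrix-only isoform) vectors (5×10^10 copies). Two weeks later, liver mitochondria were isolated by differential centrifugation and a 70%/30% Percoll gradient. Anti-FLAG M2 IP was run in 0.5% NP40/Tris pH 7.5 for 90 min, with FLAG-peptide elution. Three livers were pooled per IP; MS was run in duplicate, Sequest, ~1% FDR.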

BIM = assay type: binding, mouse; details: Mcl-1-deleted murine livers reconstituted by scAAV; MS in duplicate
How it was run: as §1

PUMA = assay type: binding, mouse; details: Mcl-1-deleted murine livers reconstituted by scAAV; MS in duplicate
How it was run: as §1

MCAD = assay type: binding, mouse; details: Mcl-1-deleted murine livers reconstituted by scAAV; MS in duplicate
How it was run: as §1

For Cc1c(-c2c(-c3ccc(F)o3)sc3ncnc(O[C@H](Cc4ccccc4OCc4ccnn4CC(F)(F)F)C(=O)O)c23)ccc(OCCN2CCN(C)CC2)c1Cl [S63845], the “Toxicity in treated mice” value [1] is given as “lack of overt toxicity, including cardiotoxicity” and the “Selectivity for MCL-1” value (surface groove of MCL-1) is given as “selectively targets the surface groove of MCL-1”.

B1: recombinant human VLCAD (aa 40-655), His-tagged (enzyme, UniProt P49748-1 40-655, looked up)
chain: YAGGAAQLALDKSDSHPSDALTRKKPAKAESKSFAVGMFKGQLTTDQVFPYPSVLNEEQTQFLKELVEPVSRFFEEVNDPAKNDALEMVEETTWQGLKELGAFGLQVPSELGGVGLCNTQYARLVEIVGMHDLGVGITLGAHQSIGFKGILLFGTKAQKEKYLPKLASGETVAAFCLTEPSSGSDAASIRTSAVPSPCGKYYTLNGSKLWISNGGLADIFTVFAKTPVTDPATGAVKEKITAFVVERGFGGITHGPPEKKMGIKASNTAEVFFDGVRVPSENVLGEVGSGFKVAMHILNNGRFGMAAALAGTMRGIIAKAVDHATNRTQFGEKIHNFGLIQEKLARMVMLQYVTESMAYMVSANMDQGATDFQIEAAISKIFGSEAAWKVTDECIQIMGGMGFMKEPGVERVLRDLRIFRIFEGTNDILRLFVALQGCMDKGKELSGLGSALKNPFGNAGLLLGEAGKQLRRRAGLGSGLSLSGLVHPELSRSGELAVRALEQFATVVEAKLIKHKKGIVNEQFLLQRLADGAIDLYAMVVVLSRASRSLSEGHPTAQHEKMLCDTWCIEAAARIREGMAALQSDPWQQELYRNFKSISKALVERGGVVTSNPLGF
In the case of B1, the “stoichiometry N” value (SEC) is reported as 2.

B2: FLAG-MCL-1: full-length protein, reconstituted into Mcl-1−/− murine livers (protein, UniProt P97287 1-331, looked up)
chain: MFGLRRNAVIGLNLYCGGASLGAGGGSPAGARLVAEEAKARREGGGEAALLPGARVVARPPPVGAEDPDVTASAERRLHKSPGLLAVPPEEMAASAAAAIVSPEEELDGCEPEAIGKRPAVLPLLERVSEAAKSSGADGSLPSTPPPPEEEEDDLYRQSLEIISRYLREQATGSKDSKPLGEAGAAGRRALETLRRVGDGVQRNHETAFQGMLRKLDIKNEGDVKSFSRVMVHVFKDGVTNWGRIVTLISFGAFVAKHLKSVNQESFIEPLAETITDVLVRTKRDWLVKQRGWDGFVEFFHVQDLEGGIRNVLLAFAGVAGVGAGLAYLIR
modifications: full-length FLAG tag
In the case of B2, the “Interaction with SCAD (FLAG pull-down)” value (SCAD) is reported as “not MCAD or SCAD”, the “Interaction with BIM (FLAG pull-down)” value (BIM) is reported as “pulled down native VLCAD and established physiologic interactors of MCL-1, such as BIM and PUMA” and the “Interaction with PUMA (FLAG pull-down)” value (PUMA) is reported as “pulled down native VLCAD and established physiologic interactors of MCL-1, such as BIM and PUMA”. The “Interaction with MCAD (FLAG pull-down)” value (MCAD) was “not MCAD or SCAD”.

B3: FLAG-MCL-1^OMM: mutant MCL-1 construct with an internal FLAG tag that only generates the OMM isoform (protein)
chain: B2 chain with R5A, R6A
modifications: left off: FLAG, internal (at residue 134), kept
With B3 the “Interaction with BIM (FLAG pull-down)” value (BIM) was “BIM and PUMA were enriched” and the “Interaction with PUMA (FLAG pull-down)” value (PUMA) was “BIM and PUMA were enriched”.
